In brackets after ≈: the same amount, converted by molar mass. Where a name gives a salt, the structure may show the parent alone.
What was measured:
[1] = tested on: S. pneumoniae DSM14378; test: Minimal bactericidal concentration; format: cell-based; conditions: viability reduced by ≥99.9%
[2] = tested on: S. pneumoniae CF6937; test: Minimal bactericidal concentration; format: cell-based; conditions: viability reduced by ≥99.9%
[3] = tested on: S. pneumoniae BC57; test: Broth microdilution assay; format: cell-based; conditions: Streptococcus pneumoniae, BC57, 18 h, read-out: 90% minimal inhibitory concentration
[4] = tested on: S. pneumoniae DSM20566; test: Biofilm inhibition assay; format: cell-based; conditions: DSM20566, TSB, 24 h
[5] = tested on: S. pneumoniae CF6937; test: Biofilm inhibition assay; format: cell-based; conditions: CF6937, TSB, 24 h
[6] = tested on: S. pneumoniae CF8919; test: Broth microdilution assay; format: cell-based; conditions: Streptococcus pneumoniae, CF8919, 18 h, read-out: 90% minimal inhibitory concentration
[7] = tested on: S. pneumoniae CF6937; test: Broth microdilution assay; format: cell-based; conditions: Streptococcus pneumoniae, CF6937, 18 h, read-out: 90% minimal inhibitory concentration
[8] = tested on: S. pneumoniae BC57; test: Biofilm inhibition assay; format: cell-based; conditions: BC57, TSB, 24 h
[9] = tested on: S. pneumoniae CJ9400; test: Broth microdilution assay; format: cell-based; conditions: Streptococcus pneumoniae, CJ9400, 18 h, read-out: 90% minimal inhibitory concentration
[10] = tested on: S. pneumoniae D39; test: Minimal bactericidal concentration; format: cell-based; conditions: viability reduced by ≥99.9%
[11] = tested on: S. pneumoniae CJ9400; test: Biofilm inhibition assay; format: cell-based; conditions: CJ9400, TSB, 24 h
[12] = tested on: S. pneumoniae CJ9400; test: Minimal bactericidal concentration; format: cell-based; conditions: viability reduced by ≥99.9%
[13] = tested on: S. pneumoniae CF8919; test: Biofilm inhibition assay; format: cell-based; conditions: CF8919, TSB, 24 h
[14] = tested on: S. pneumoniae DSM20566; test: Minimal bactericidal concentration; format: cell-based; conditions: viability reduced by ≥99.9%
[15] = tested on: S. pneumoniae BC7326; test: Biofilm inhibition assay; format: cell-based; conditions: BC7326, TSB, 24 h
[16] = tested on: S. pneumoniae; test: Broth microdilution assay; format: cell-based; conditions: Streptococcus pneumoniae, read-out: MIC90 values
Method in brief: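 Pneumococci were pre-grown in BHI with gentle shaking at 37°C for 4–5 h (mid-exponential), adjusted to McFarland 0.5 (1.5 × 10^8 cfu/mL) and diluted 50× in BHI. 50 µL bacteria plus 100 µL of two-fold compound dilutions (top 50 or 200 µM) in BHI were run in duplicate, overnight at 37°C, 5% CO₂. OD620 at 18 h minus 0 h was taken relative to no-compound growth control; MIC90 is 90% turbidity reduction.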

[17] = tested on: S. pneumoniae PN8828; test: Broth microdilution assay; format: cell-based; conditions: Streptococcus pneumoniae, PN8828, 18 h, read-out: 90% minimal inhibitory concentration
[18] = tested on: S. pneumoniae BC7326; test: Broth microdilution assay; format: cell-based; conditions: Streptococcus pneumoniae, BC7326, 18 h, read-out: 90% minimal inhibitory concentration
[19] = tested on: S. pneumoniae D39; test: Broth microdilution assay; format: cell-based; conditions: Streptococcus pneumoniae, D39, 18 h, read-out: 90% minimal inhibitory concentration
[20] = tested on: S. pneumoniae; test: Bactericidal activity, studied pneumococci; format: cell-based; conditions: for concentration up to which no inhibitory or bactericidal activity was exhibited: maximum tested concentration
[21] = tested on: S. pneumoniae DSM20566; test: Broth microdilution assay; format: cell-based; conditions: Streptococcus pneumoniae, DSM20566, 18 h, read-out: 90% minimal inhibitory concentration
[22] = tested on: S. pneumoniae D39; test: Biofilm inhibition assay; format: cell-based; conditions: D39, TSB, 24 h
[23] = tested on: S. pneumoniae PN8828; test: Biofilm inhibition assay; format: cell-based; conditions: PN8828, TSB, 24 h
[24] = tested on: S. pneumoniae DSM14378; test: Broth microdilution assay; format: cell-based; conditions: Streptococcus pneumoniae, DSM14378, 18 h, read-out: 90% minimal inhibitory concentration
[25] = tested on: S. pneumoniae BC7326; test: Minimal bactericidal concentration; format: cell-based; conditions: viability reduced by ≥99.9%
[26] = tested on: S. pneumoniae DSM14378; test: Biofilm inhibition assay; format: cell-based; conditions: DSM14378, TSB, 24 h
[27] = molecular target: recombinant NanA of DSM20566 (Streptococcus pneumoniae, UniProt P62575); format: biochemical, S. pneumoniae; conditions: read-out: substrate affinity (Km) of rNanA; substrate 4-MUNANA
Chain of recombinant NanA of DSM20566 (P62575 116-1035 limits assumed): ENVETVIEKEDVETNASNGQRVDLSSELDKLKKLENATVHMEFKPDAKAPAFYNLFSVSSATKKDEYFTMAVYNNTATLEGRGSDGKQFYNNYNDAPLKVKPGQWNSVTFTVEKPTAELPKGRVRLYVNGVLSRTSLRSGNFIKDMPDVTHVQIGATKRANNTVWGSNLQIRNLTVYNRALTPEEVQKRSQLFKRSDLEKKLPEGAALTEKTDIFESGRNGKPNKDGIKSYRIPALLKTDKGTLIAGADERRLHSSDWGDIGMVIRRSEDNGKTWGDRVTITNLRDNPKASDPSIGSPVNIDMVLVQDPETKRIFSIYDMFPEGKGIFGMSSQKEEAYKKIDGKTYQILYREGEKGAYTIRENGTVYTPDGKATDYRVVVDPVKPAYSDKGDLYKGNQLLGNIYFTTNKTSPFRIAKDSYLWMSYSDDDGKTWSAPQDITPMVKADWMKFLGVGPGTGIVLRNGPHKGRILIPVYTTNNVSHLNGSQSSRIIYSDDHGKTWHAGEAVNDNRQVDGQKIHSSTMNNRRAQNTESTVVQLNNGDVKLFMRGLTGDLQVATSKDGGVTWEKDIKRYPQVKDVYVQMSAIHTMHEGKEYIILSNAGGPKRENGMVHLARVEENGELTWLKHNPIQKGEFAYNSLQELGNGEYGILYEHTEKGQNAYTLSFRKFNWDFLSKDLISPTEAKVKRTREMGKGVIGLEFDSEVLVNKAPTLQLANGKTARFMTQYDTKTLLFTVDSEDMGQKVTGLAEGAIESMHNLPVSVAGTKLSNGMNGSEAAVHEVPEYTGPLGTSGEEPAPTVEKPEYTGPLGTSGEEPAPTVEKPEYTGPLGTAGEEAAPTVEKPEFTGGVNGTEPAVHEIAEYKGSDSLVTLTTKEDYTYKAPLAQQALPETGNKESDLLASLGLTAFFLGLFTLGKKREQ

[28] = tested on: pneumococcal NA of strain D39; test: Lectin-based hemagglutination; format: cell-based, S. pneumoniae; conditions: for Inhibitory concentration (HA assay): minimal NA inhibitory concentration, strain D39
[29] = molecular target: T1, pneumococcal NA (Streptococcus pneumoniae, UniProt P62575); conditions: ref Gut et al., 2011; cited from earlier work
T1 sequence (P62575 54-1006): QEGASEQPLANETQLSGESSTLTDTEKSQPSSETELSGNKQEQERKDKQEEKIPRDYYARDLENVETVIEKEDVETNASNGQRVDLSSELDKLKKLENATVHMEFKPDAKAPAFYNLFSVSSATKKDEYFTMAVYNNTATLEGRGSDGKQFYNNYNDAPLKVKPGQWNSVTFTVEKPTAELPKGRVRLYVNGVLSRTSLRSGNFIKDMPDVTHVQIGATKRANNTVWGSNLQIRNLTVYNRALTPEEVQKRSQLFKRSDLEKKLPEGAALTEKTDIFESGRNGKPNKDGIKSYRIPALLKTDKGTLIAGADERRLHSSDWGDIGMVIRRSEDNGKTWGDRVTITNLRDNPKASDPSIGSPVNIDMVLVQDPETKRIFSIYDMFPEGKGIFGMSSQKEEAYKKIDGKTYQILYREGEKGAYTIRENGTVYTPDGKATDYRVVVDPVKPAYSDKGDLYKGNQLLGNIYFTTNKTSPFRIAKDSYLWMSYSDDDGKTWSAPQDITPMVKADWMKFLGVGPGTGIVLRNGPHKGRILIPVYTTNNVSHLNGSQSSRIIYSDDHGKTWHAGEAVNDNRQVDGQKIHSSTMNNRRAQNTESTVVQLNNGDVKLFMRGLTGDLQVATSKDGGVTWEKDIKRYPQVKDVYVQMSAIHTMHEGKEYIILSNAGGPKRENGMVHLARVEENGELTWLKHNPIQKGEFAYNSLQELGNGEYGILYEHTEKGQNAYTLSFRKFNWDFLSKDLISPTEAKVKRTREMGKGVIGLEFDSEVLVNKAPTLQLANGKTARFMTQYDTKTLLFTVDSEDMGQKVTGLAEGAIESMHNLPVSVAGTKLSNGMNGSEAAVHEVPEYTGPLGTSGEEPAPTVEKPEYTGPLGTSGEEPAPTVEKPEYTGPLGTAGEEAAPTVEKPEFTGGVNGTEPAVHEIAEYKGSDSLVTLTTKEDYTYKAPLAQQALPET

[30] = tested on: pneumococcal NA of strain CJ9400; test: Lectin-based hemagglutination; format: cell-based, S. pneumoniae; conditions: minimal NA inhibitory concentration
[31] = molecular target: T1, pneumococcal NA; format: biochemical, S. pneumoniae; conditions: precipitated total proteins of all strains
[32] = tested on: pneumococcal NA of strain DSM20566; test: Lectin-based hemagglutination; format: cell-based, S. pneumoniae; conditions: minimal NA inhibitory concentration
[33] = molecular target: T1, pneumococcal NA; format: biochemical, S. pneumoniae
[34] = tested on: pneumococcal adherence to pulmonary epithelial A549 cells; conditions: DSM20566 and PN8828

Compound | Bactericidal concentration [1] | Bactericidal concentration [2] | MIC [3] | 90% minimal biofilm inhibitory concentration [4] | 90% minimal biofilm inhibitory concentration [5] | MIC [6] | MIC [7] | 90% minimal biofilm inhibitory concentration [8] | MIC [9] | Bactericidal concentration [10] | 90% minimal biofilm inhibitory concentration [11] | Bactericidal concentration [12] | 90% minimal biofilm inhibitory concentration [13] | Bactericidal concentration [14] | 90% minimal biofilm inhibitory concentration [15] | MIC [17] | 90% minimal biofilm inhibitory concentration [22] | 90% minimal biofilm inhibitory concentration [23] | Bactericidal concentration [25] | 90% minimal biofilm inhibitory concentration [26] | further results
CO[C@H]1/C=C/O[C@@]2(C)Oc3c(C)c(O)c4c(O)c(c(/C=N/N5CCN(C)CC5)c(O)c4c3C2=O)NC(=O)/C(C)=C\C=C\[C@H](C)[C@H](O)[C@@H](C)[C@@H](O)[C@@H](C)[C@H](OC(C)=O)[C@@H]1C [rifampicin] | 0.14 ± 0.06 µM | 0.05 ± 0.03 µM | 0.012 ± 0.002 µM (≈ 0.00988 µg/mL) | 0.049 ± 0.030 µM | 0.020 ± 0.002 µM | 0.009 ± 0.001 µM (≈ 0.00741 µg/mL) | 0.034 ± 0.028 µM (≈ 0.028 µg/mL) | 0.012 ± 0.001 µM | 0.032 ± 0.03 µM (≈ 0.0263 µg/mL) | 0.22 ± 0.09 µM | 0.003 ± 0.001 µM | 0.23 ± 0.16 µM | 0.006 ± 0.004 µM | 1.97 ± 1.23 µM | 0.016 ± 0.010 µM | 0.005 ± 0.001 µM (≈ 0.00411 µg/mL) | 0.013 ± 0.002 µM | 0.011 ± 0.007 µM | 0.08 ± 0.03 µM | 0.014 ± 0.008 µM | MIC90 [16]: 0.01 to 0.04 µM (≈ 0.00823 to 0.0329 µg/mL); MIC [18]: 0.016 ± 0.005 µM (≈ 0.0132 µg/mL); MIC [19]: 0.021 ± 0.002 µM (≈ 0.0173 µg/mL); factor of reduction of viability of pneumococci ([20]; within 18 h): > 1000; MIC [21]: 0.041 ± 0.011 µM (≈ 0.0337 µg/mL); MIC [24]: 0.031 ± 0.023 µM (≈ 0.0255 µg/mL)
CC(=O)N[C@H]1[C@H]([C@H](O)[C@H](O)CO)O[C@@](Oc2ccc3c(C)cc(=O)oc3c2)(C(=O)O)C[C@@H]1O [4-MUNANA, 2′-(4-methylumbelliferyl)-α-D-N-acetylneuraminic acid sodium salt hydrate] | – | – | – | – | – | – | – | – | – | – | – | – | – | – | – | – | – | – | – | – | Km [27]: 23.6 µM
CC(=O)N[C@H]1[C@H]([C@H](O)[C@H](O)CO)OC(C(=O)O)=C[C@@H]1N=C(N)N [zanamivir] | > 50 µM | > 50 µM | > 50 µM | > 50 µM | > 50 µM | > 50 µM | > 50 µM | > 50 µM | > 50 µM | > 50 µM | > 50 µM | > 50 µM | > 50 µM | > 50 µM | > 50 µM | > 50 µM | > 50 µM | > 50 µM | > 50 µM | > 50 µM | Inhibitory concentration (HA assay) [28]: >100 µM; inhibitory potency to pneumococcal NA (in words) [29]: weak; Inhibitory concentration (HA assay) [30]: >100 µM; inhibition of NA activity, FL-based assay (in words) [31]: did not show an effect; MIC [18]: > 50 µM; MIC [19]: > 50 µM; Inhibitory concentration (HA assay) [32]: >100 µM; MIC [21]: > 50 µM; MIC [24]: > 50 µM; inhibition of NA activity, CL-based assay (in words) ([33]; data not shown): inefficacy
O=C(CCc1ccccc1)C[C@@H]1C[C@@H](c2ccccc2)c2c(cc(/C=C/c3ccccc3)oc2=O)O1 [katsumadain A] | > 50 µM | > 50 µM | > 50 µM | > 50 µM | > 50 µM | > 50 µM | > 50 µM | > 50 µM | > 50 µM | > 50 µM | > 50 µM | > 50 µM | > 50 µM | > 50 µM | > 50 µM | > 50 µM | > 50 µM | > 50 µM | > 50 µM | > 50 µM | Inhibitory concentration (HA assay) [28]: 1.0 ± 0.0 µM; Inhibitory concentration (HA assay) [30]: 0.7 ± 0.4 µM; effect on adhesion of pneumococci to A549 cells (in words) [34]: did not reduce pneumococcal adherence; MIC [18]: > 50 µM; MIC [19]: > 50 µM; Inhibitory concentration (HA assay) [32]: 3.2 ± 0.0 µM; concentration up to which no inhibitory or bactericidal activity was exhibited [20]: > 50 µM; MIC [21]: > 50 µM; MIC [24]: > 50 µM; IC50 ([33]; read-out: IC50, CL-based assay, range among the strains): 310 to 1610 nM
CC(=O)N[C@H]1[C@H]([C@H](O)[C@H](O)CO)OC(C(=O)O)=C[C@@H]1O [DANA, 2,3-dehydro-2-deoxy-N-acetylneuraminic acid] | > 50 µM | > 50 µM | – | > 50 µM | > 50 µM | – | – | > 50 µM | – | > 50 µM | > 50 µM | > 50 µM | > 50 µM | > 50 µM | > 50 µM | – | > 50 µM | > 50 µM | > 50 µM | > 50 µM | Inhibitory concentration (HA assay) [28]: > 100 µM; activity in HA assay (in words) ([28]; reference strain D39): no activity; Inhibitory concentration (HA assay) [30]: 15.4 ± 10.8 µM; effect on adhesion of pneumococci to A549 cells (in words) [34]: did not reduce pneumococcal adherence; Inhibitory concentration (HA assay) [32]: 45.3 ± 30.6 µM; concentration up to which no inhibitory or bactericidal activity was exhibited [20]: > 50 µM

— article PMC5730044 (International journal of medical microbiology : IJMM, 2014)
